# Results pooled from the literature.
# Each line is one published result; the experiments were not run side by side.
# Effect on: binding
# PIKFYVE: 1-phosphatidylinositol 3-phosphate 5-kinase (PIKFYVE, Homo sapiens, UniProt Q9Y2I7)
# PIK3CB: Phosphatidylinositol 4,5-bisphosphate 3-kinase catalytic subunit beta isoform (PIK3CB, Homo sapiens, UniProt P42338)
# mnmE: mnmE (Escherichia coli, UniProt P25522)
# UCK2: Uridine-cytidine kinase 2 (UCK2, Homo sapiens, UniProt Q9BZX2)
SMILES,target,method,pH,notes,Kd [µM]
c1cncc(-c2cccc(Nc3nccc(NC4CCCCC4)n3)c2)c1,"Interleukin-1 receptor-associated kinase 3 (IRAK3, Homo sapiens, UniProt Q9Y616)",competition with immobilised ligand,,,1.4
CCOc1ccc2[nH]c(C)c(/C=C/C(=O)c3ccncc3)c2c1,PIKFYVE,competition with immobilised ligand,,,0.023
CCC(=O)N1CCC(C(=O)NCC(=O)N2CCN(c3nc(-c4cnc(N)nc4C(F)F)nc(N4CCOCC4)n3)CC2)CC1,PIK3CB,,,,0.00071
Cc1cc2nc3c(=O)[nH]c(=O)nc-3n(C[C@H](O)[C@H](O)[C@H](O)COP(=O)(O)OP(=O)(O)OC[C@H]3O[C@@H](n4cnc5c(N)ncnc54)[C@H](O)[C@@H]3O)c2cc1C,"LRP1 (Homo sapiens, UniProt Q07954)",,,lysate,43.9
CN1c2c([nH]c(N)nc2=O)NC[C@@H]1CNc1ccc(C(=O)N[C@@H](CCC(=O)O)C(=O)O)cc1,mnmE,ITC,pH 7.5,,1.1
CO[C@H]1O[C@H](CO)[C@@H](O)[C@H](O)[C@@H]1O,"ZG16 (Homo sapiens, UniProt O60844)",NMR,,,15000
COc1ccc2[nH]c(C(=O)O)c(/C=C/C(=O)c3ccncc3)c2c1,PIKFYVE,competition with immobilised ligand,,,0.046
C=CC(=O)N1CCC(C(=O)NCC(=O)N2CCN(c3nc(-c4cnc(N)nc4C(F)F)nc(N4CCOCC4)n3)CC2)CC1,PIK3CB,,,,0.00085
Cc1ncsc1-c1ccc([C@H](C)NC(=O)[C@@H]2C[C@@H](O)CN2C(=O)[C@@H](NC(=O)CCCCCC(=O)N2CCC3(CC2)CCN(c2cncc(Nc4ncc(Cl)c(-c5cccc(-c6ccccc6)c5)n4)c2)C3=O)C(C)(C)C)cc1,"Phosphatidylinositol 5-phosphate 4-kinase type-2 beta (PIP4K2B, Homo sapiens, UniProt P78356)",,,,> 10
[N-]=[N+]=N[C@@H]1[C@H](O)[C@@H](CO)O[C@H]1n1ccc(=O)[nH]c1=O,UCK2,fluorescence,,,0.0134
O=C(O)c1cccc(Nc2cc(N3CCCCCC3)c3noc4c3c2C(=O)c2ccccc2-4)c1,"Urokinase plasminogen activator surface receptor (Homo sapiens, UniProt Q03405)",,,,0.19
Nc1nc2c(c(=O)[nH]1)N1CN(c3ccc(C(=O)N[C@@H](CCC(=O)O)C(=O)O)cc3)C[C@H]1CN2,mnmE,ITC,,,~1
[N-]=[N+]=N[C@@H]1[C@H](O)[C@@H](CO)O[C@H]1n1ccc(N)nc1=O,UCK2,fluorescence,,,0.0178
Nc1nc(=O)c2c([nH]1)NC[C@@H](CNc1ccc(C(=O)N[C@@H](CCC(=O)O)C(=O)O)cc1)N2C=O,mnmE,ITC,pH 7.5,,0.2
CC(=O)O[C@H]1C(O)O[C@H](COP(=O)(O)OP(=O)(O)OC[C@H]2O[C@@H](n3cnc4c(N)ncnc43)[C@H](O)[C@@H]2O)[C@H]1O (stereo partly drawn),"NAD-dependent histone deacetylase SIR2 (Saccharomyces cerevisiae S288c, UniProt P06700)",SPR,,,0.304
